Laboratory results reported in ChEMBL document CHEMBL1275392, “Assessment of chemoselective neoglycosylation methods using chlorambucil as a model” (2010).

How the values were obtained:
[1] = Growth inhibition of human p53 deficient H1299 cells after 7 days by celltiter-glo assay; format: functional; conditions: NCI-H1299, 168 h
How it was run: (§1)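 Cells seeded at 500 per well in 384-well plates. Compounds came from 30 mM DMSO stocks, serially diluted and tested in quadruplicate. Incubation was 7 d at 37 °C under 5% CO2. Calcein AM (10 μM) and EthD-1 were added, followed by a fluorescence read. CellTiter-Glo lysis was then done for 10 min at room temperature, with a luminescence read. GI50 came from curve fitting.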

[2] = Growth inhibition of human p53 deficient Hep3B cells after 7 days by celltiter-glo assay; format: functional, Hep 3B2; conditions: 168 h; how it was run: as §1
HCT-15 = experiment: Growth inhibition of human HCT15 cells after 7 days by celltiter-glo assay; format: functional; conditions: HCT-15, 168 h
HT-29 = experiment: Growth inhibition of human HT-29 cells after 7 days by celltiter-glo assay; format: functional; conditions: HT-29, 168 h
NCI-H460 = experiment: Growth inhibition of human NCI-H460 cells after 7 days by celltiter-glo assay; format: functional; conditions: NCI-H460, 168 h
MCF7 = experiment: Growth inhibition of human MCF7 cells after 7 days by celltiter-glo assay; format: functional; conditions: MCF7, 168 h
SK-OV-3 = experiment: Growth inhibition of human SKOV3 cells after 7 days by celltiter-glo assay; format: functional; conditions: SK-OV-3, 168 h
SF-268 = experiment: Growth inhibition of human SF268 cells after 7 days by celltiter-glo assay; format: functional; conditions: SF-268, 168 h
A549 = experiment: Growth inhibition of human A549 cells expressing p53 after 7 days by celltiter-glo assay; format: functional; conditions: A549, 168 h
DU-145 = experiment: Growth inhibition of human DU145 cells after 7 days by celltiter-glo assay; format: functional; conditions: DU-145, 168 h

SMILES | GI50 [1] | GI50 [2] | GI50 (HCT-15) | GI50 (HT-29) | GI50 (NCI-H460) | GI50 (MCF7) | GI50 (SK-OV-3) | GI50 (SF-268) | GI50 (A549) | GI50 (DU-145)
CO[C@@H]1[C@@H](O)[C@H](N(CCCc2ccc(N(CCCl)CCCl)cc2)OC)O[C@H](CO)[C@H]1O | 1.7 µM | 4.2 µM | 1.1 µM | 2.7 µM | 7.8 µM | 8.3 µM | 2.4 µM | 2.8 µM | 3.6 µM | 5.1 µM
CON(CCCc1ccc(N(CCCl)CCCl)cc1)C1O[C@H](CN)[C@@H](O)[C@H](O)[C@H]1O (stereo not given in full) | 1.1 µM | 3.5 µM | 1.3 µM | 2.5 µM | 5 µM | 3.7 µM | 2.2 µM | 2.2 µM | 3.7 µM | 2.8 µM
CON(CCCc1ccc(N(CCCl)CCCl)cc1)C1O[C@@H](CO)[C@H](O)[C@@H](O)[C@@H]1O (stereo not given in full) | 0.55 µM | 3.9 µM | 0.88 µM | 2.9 µM | 8 µM | 3.2 µM | 2.5 µM | 2 µM | 3.3 µM | 4.8 µM
CON(CCCc1ccc(N(CCCl)CCCl)cc1)C1O[C@H](CO)[C@@H](O)[C@H](O)[C@@H]1O (stereo not given in full) | 1.01 µM | 3.2 µM | 1.9 µM | 2.6 µM | 7.8 µM | 1.9 µM | 2.3 µM | 1.8 µM | 3.5 µM | 5.1 µM
CON(CCCc1ccc(N(CCCl)CCCl)cc1)C1O[C@@H](CO)[C@H](O)[C@@H](O)[C@H]1O (stereo not given in full) | 1.2 µM | 3.7 µM | 2.2 µM | 3.4 µM | 9.8 µM | 2.2 µM | 2.9 µM | 2 µM | 4.1 µM | 4.9 µM
CON(CCCc1ccc(N(CCCl)CCCl)cc1)C1O[C@H](CO)[C@@H](O)[C@@H](O)[C@H]1O (stereo not given in full) | 0.53 µM | 4.4 µM | 0.97 µM | 0.6 µM | 9.5 µM | 9.3 µM | 3 µM | 3.1 µM | 3.4 µM | 5.8 µM
CON(CCCc1ccc(N(CCCl)CCCl)cc1)C1O[C@@H](CO)[C@H](O)[C@H](O)[C@@H]1O (stereo not given in full) | 1.3 µM | 2.5 µM | 1.7 µM | 2.2 µM | 10.4 µM | 9 µM | 3.1 µM | 3.2 µM | 3.5 µM | 6 µM
CON(CCCc1ccc(N(CCCl)CCCl)cc1)C1O[C@@H](C)[C@H](OC(C)=O)[C@@H](OC(C)=O)[C@H]1OC(C)=O (stereo not given in full) | 5 µM | 4.6 µM | 3.7 µM | 4.3 µM | 7.8 µM | 3.2 µM | 3.9 µM | 3 µM | 3.5 µM | 4.5 µM
CON(CCCc1ccc(N(CCCl)CCCl)cc1)C1O[C@H](CO)[C@H](O)[C@H](O)[C@H]1O (stereo not given in full) | 1.3 µM | 3.6 µM | 2.4 µM | 3.3 µM | 9.7 µM | 1.3 µM | 3.4 µM | 1.9 µM | 4.4 µM | 5.6 µM
CON(CCCc1ccc(N(CCCl)CCCl)cc1)C1C[C@@H](O)[C@@H](O)[C@@H](CO)O1 (stereo not given in full) | 1.5 µM | 3.3 µM | 1.6 µM | 3.5 µM | 6.6 µM | 1.04 µM | 2.4 µM | 2.2 µM | 3.2 µM | 5 µM
CON(CCCc1ccc(N(CCCl)CCCl)cc1)[C@@H]1O[C@H](CO)[C@@H](O)[C@H](O)[C@H]1O | 1.4 µM | 3.4 µM | 2.8 µM | 2.9 µM | 12.3 µM | 1.5 µM | 3 µM | 1.8 µM | 4.5 µM | 5.5 µM
